Series [1] concerns dengue virus type 2. Briefly: Antiviral activity against Dengue virus 2 isolate P0 infected in human HuH7 cells incubated for 3 days by viral reduction assay. Type of series: functional, organism-based. As to conditions: isolate P0, Huh-7, 72 h.
Series [2] in a line: Cytotoxicity in human HuH7 replicon cells infected with Dengue virus 2 NGC assessed as reduction in cell viability incubated for 48 hrs by Cell-titer-Glo reagent based assay. More on the design: species or system Huh-7. An outline of the steps: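 Huh7 cells or Huh7 replicon cells plated, then held at 37 °C with 5% CO₂ overnight. Exposed to 2-fold serial compound dilutions for 48 h, in duplicate. Viability read with CellTiter-Glo and normalized to 0.45% DMSO wells set at 100%. CC50 from four-parameter logistic fit.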
(In general: A replicon is a self-replicating genome or part of one, used to study replication in cells.)

The next series concerns dengue virus type 4. Briefly: Antiviral activity against Dengue virus 4 D4MY01-22713 infected in human HuH7 replicon cells expressing Renilla luciferase and neomycin-resistance genes assessed as reduction in viral replication incubated for 48 hrs by luciferase reporter replicon-based assay. In kind it is functional, organism-based. Particulars: D4MY01-22713, Huh-7, 48 h. In outline: (§1)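 Huh7 cells stably carrying a Renilla luciferase/neomycin-resistance replicon (DENV-1 WestPac, DENV-2 NGC, DENV-3 D3MY05-34640 or DENV-4 D4MY01-22713). Cells seeded at 10k per well and incubated overnight at 37 °C, 5% CO2. Then exposed to 2-fold serial compound dilutions for 48 h, in duplicate. Luciferase read with a live-cell substrate. EC50 from four-parameter logistic fit.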

A further series deals with dengue virus type 3. Briefly: Antiviral activity against Dengue virus 3 D3MY05-34640 infected in human HuH7 replicon cells expressing Renilla luciferase and neomycin-resistance genes assessed as reduction in viral replication incubated for 48 hrs by luciferase reporter replicon-based assay. Type of series: functional, organism-based. Particulars: D3MY05-34640, Huh-7, 48 h. An outline of the steps: as §1

Series [3] deals with dengue virus type 2. The series is described as follows: Antiviral activity against Dengue virus 2 NGC infected in human HuH7 replicon cells expressing Renilla luciferase and neomycin-resistance genes assessed as reduction in viral replication incubated for 48 hrs by luciferase reporter replicon-based assay. In kind it is functional, organism-based. Particulars: Huh-7, 48 h. In outline: as §1

Another series concerns dengue virus type 1. Briefly: Antiviral activity against Dengue virus 1 WestPac infected in human HuH7 replicon cells expressing Renilla luciferase and neomycin-resistance genes assessed as reduction in viral replication incubated for 48 hrs by luciferase reporter replicon-based assay. Type of series: functional, organism-based. Particulars: Huh-7, 48 h. An outline of the steps: as §1

For series [4], the system named is dengue virus type 2. The series is described as follows: Antiviral activity against Dengue virus 2 D2Y98P infected in A129 mouse model of dengue viremia assessed as reduction in viral loads in sera at 100 mg/kg, po BID for 3 days measured day 3 postinfection by viral plaque assay relative to control. Type of series: functional. In outline: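 A129 mice (IFN-α/β receptor knockout), 3 weeks old, n = 6 per group; DENV-2 D2Y98P stock grown in BHK-21 cells, 100 µL at 10⁷ PFU/ml given subcutaneously. Oral dosing started immediately, twice daily for 3 days, as a suspension in 2.5% DMSO, 50% PEG-400 and 47.5% DPBS, or vehicle alone. Retro-orbital bleed on day 3 p.i.; plasma viremia measured by plaque assay; unpaired parametric test.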

Series [5] concerns dengue virus type 2. The series is described as follows: Antiviral activity against NS3 T606A mutant and NS4B V63L mutant containing Dengue virus 2 isolate P12-VI infected in human HuH7 cells using viral isolates selected by serial passaging in presence of (R)-5'-Chloro-3-((S)-1-(4-chlorophenyl)ethyl)-1'-(2-(dimethylamino)ethyl)-4,6-dihydrospiro[[1,2,3]triazolo[4,5-b]-pyridine-7,3'-indoline]-2',5(3H)-dione incubated for 3 days by viral reduction assay. Type of series: functional, organism-based. As to conditions: Huh-7.

For series [6], the system named is dengue virus type 2. Briefly: Resistance index, ratio of EC50 for antiviral activity against NS3 T606A mutant and NS4B V63L mutant containing Dengue virus 2 isolate P12-VI infected in human HuH7 cells using viral isolates selected by serial passaging in presence of (R)-5'-Chloro-3-((S)-1-(4-chlorophenyl)ethyl)-1'-(2-(dimethylamino)ethyl)-4,6-dihydrospiro[[1,2,3]triazolo[4,5-b]-pyridine-7,3'-indoline]-2',5(3H)-dione incubated for 3 days by viral reduction assay to EC50 for antiviral activity against Dengue virus 2 isolate P0 infected in human HuH7 cells incubated for 3 days by viral reduction assay. In kind it is functional.

Series [7] concerns dengue virus type 2. The series is described as follows: Antiviral activity against Dengue virus 2 NGC infected in human HuH7 cells incubated for 48 hrs by viral titer reduction assay. Particulars: Huh-7, 48 h. Type of series: functional, organism-based. An outline of the steps:
(§2)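 Huh7 cells seeded the day before, then infected with DENV-2 NGC or D2Y98P at MOI 0.3 in the presence of 2-fold serial compound dilutions, in triplicate. After 48 h at 37 °C, infectious virus in the culture fluid was titrated by plaque assay. EC50 from four-parameter logistic fit.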

The test system of series [8] is dengue virus type 2. The series is described as follows: Antiviral activity against Dengue virus 2 D2Y98P infected in A129 mouse model of dengue viremia assessed as reduction in viral morbidity by measuring body weight at 100 mg/kg, po BID for 3 days measured day 3 postinfection by viral plaque assay relative to control. Type of series: functional, organism-based.

Series [9] in a line: Tmax in Sprague-Dawley rat at 20 mg/kg, po measured up to 24 hrs by LC-MS/MS analysis. As to conditions: in vivo. Type of series: ADME, organism-based. An outline of the steps: (§3)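 Male SD rats, n = 3, fasted 12 h, given 20 mg/kg orally. Comparison arm given 10 mg/kg as an iv bolus, n = 3. Both formulated in DMSO:20% HP-β-CD in saline (1:9). Plasma sampled from 15 min (5 min iv) to 24 h. Analysed by LC-MS/MS against an 8-point standard curve with 6 QCs. Parameters derived by non-compartmental analysis.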

The nature of series [10]: Clearance in Sprague-Dawley rat at 20 mg/kg, po measured up to 24 hrs by LC-MS/MS analysis. In kind it is ADME, organism-based. Particulars: in vivo. An outline of the steps: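 Male SD rats, N = 3, fasted 12 h; oral 20 mg/kg (alongside a 10 mg/kg i.v. bolus arm) formulated as DMSO solution : 20% HP-β-CD in saline = 1:9. Plasma sampled at 15 min, 30 min, 1, 2, 4, 8 and 24 h. Levels measured by LC-MS/MS against an 8-point standard curve with 6 QCs; parameters from non-compartmental analysis.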

Series [11] in a line: Oral bioavailability n Sprague-Dawley rat at 20 mg/kg measured up to 24 hrs by LC-MS/MS analysis. Type of series: ADME, organism-based. Particulars: in vivo. In outline: as §3
The subject of series [12] is dengue virus type 2. Briefly: Antiviral activity against Dengue virus 2 D2Y98P infected in human HuH7 cells incubated for 48 hrs by viral titer reduction assay. In kind it is functional, organism-based. As to conditions: Huh-7, 48 h. An outline of the steps:
as §2

The test system of series [13] is dengue virus type 2. The series is described as follows: Resistance index, ratio of EC50 for antiviral activity against NS3 T606A mutant containing Dengue virus 2 isolate P12-II infected in human HuH7 cells using viral isolates selected by serial passaging in presence of DMSO incubated for 3 days by viral reduction assay to EC50 for antiviral activity against Dengue virus 2 isolate P0 infected in human HuH7 cells incubated for 3 days by viral reduction assay. Type of series: functional.

In series [14] the test system is dengue virus type 2. Briefly: Resistance index, ratio of EC50 for antiviral activity against NS3 T606A mutant containing Dengue virus 2 isolate P12-I infected in human HuH7 cells using viral isolates selected by serial passaging in presence of DMSO incubated for 3 days by viral reduction assay to EC50 for antiviral activity against Dengue virus 2 isolate P0 infected in human HuH7 cells incubated for 3 days by viral reduction assay. Type of series: functional.

Series [15] has as its system dengue virus type 2. The series is described as follows: Antiviral activity against NS3 T606A mutant and NS4B V63L mutant containing Dengue virus 2 isolate P12-VI infected in human HuH7 cells using viral isolates selected by serial passaging in presence of test compound incubated for 3 days by viral reduction assay. In kind it is functional, organism-based. As to conditions: Huh-7, 72 h.

The test system of series [16] is dengue virus type 2. Briefly: Antiviral activity against NS4B V63M and P104S mutant containing Dengue virus 2 isolate P12-V infected in human HuH7 cells using viral isolates selected by serial passaging in presence of test compound incubated for 3 days by viral reduction assay. As to conditions: Huh-7, 72 h. In kind it is functional, organism-based.
Series [17] deals with dengue virus type 2. Briefly: Antiviral activity against NS4B V63M mutant containing Dengue virus 2 isolate P12-IV infected in human HuH7 cells using viral isolates selected by serial passaging in presence of test compound incubated for 3 days by viral reduction assay. In kind it is functional, organism-based. As to conditions: Huh-7, 72 h.
In series [18] the test system is dengue virus type 2. The series is described as follows: Antiviral activity against NS3 T606A mutant and NS4B V63M mutant containing Dengue virus 2 isolate P12-III infected in human HuH7 cells using viral isolates selected by serial passaging in presence of test compound incubated for 3 days by viral reduction assay. Particulars: Huh-7, 72 h. In kind it is functional, organism-based.

The test system of series [19] is dengue virus type 2. The series is described as follows: Antiviral activity against NS3 T606A mutant containing Dengue virus 2 isolate P12-II infected in human HuH7 cells using viral isolates selected by serial passaging in presence of DMSO incubated for 3 days by viral reduction assay. In kind it is functional, organism-based. Particulars: Huh-7, 72 h.
In series [20] the test system is dengue virus type 2. Briefly: Antiviral activity against NS3 T606A mutant containing Dengue virus 2 isolate P12-I infected in human HuH7 cells using viral isolates selected by serial passaging in presence of DMSO incubated for 3 days by viral reduction assay. Type of series: functional, organism-based. As to conditions: Huh-7, 72 h.
For series [21], the system named is dengue virus type 2. The series is described as follows: Resistance index, ratio of EC50 for antiviral activity against NS3 T606A mutant and NS4B V63M mutant containing Dengue virus 2 isolate P12-III infected in human HuH7 cells using viral isolates selected by serial passaging in presence of test compound incubated for 3 days by viral reduction assay to EC50 for antiviral activity against Dengue virus 2 isolate P0 infected in human HuH7 cells incubated for 3 days by viral reduction assay. Type of series: functional.

In series [22] the test system is dengue virus type 2. The series is described as follows: Resistance index, ratio of EC50 for antiviral activity against NS4B V63M mutant containing Dengue virus 2 isolate P12-IV infected in human HuH7 cells using viral isolates selected by serial passaging in presence of test compound incubated for 3 days by viral reduction assay to EC50 for antiviral activity against Dengue virus 2 isolate P0 infected in human HuH7 cells incubated for 3 days by viral reduction assay. Type of series: functional.

The subject of series [23] is dengue virus type 2. Briefly: Resistance index, ratio of EC50 for antiviral activity against NS4B V63M and P104S mutant containing Dengue virus 2 isolate P12-V infected in human HuH7 cells using viral isolates selected by serial passaging in presence of test compound incubated for 3 days by viral reduction assay to EC50 for antiviral activity against Dengue virus 2 isolate P0 infected in human HuH7 cells incubated for 3 days by viral reduction assay. In kind it is functional.

Series [24] concerns dengue virus type 2. Briefly: Resistance index, ratio of EC50 for antiviral activity against NS3 T606A mutant and NS4B V63L mutant containing Dengue virus 2 isolate P12-VI infected in human HuH7 cells using viral isolates selected by serial passaging in presence of test compound incubated for 3 days by viral reduction assay to EC50 for antiviral activity against Dengue virus 2 isolate P0 infected in human HuH7 cells incubated for 3 days by viral reduction assay. In kind it is functional.

Each structure is given as a SMILES string. Activity calls are given as the source filed them. The rule behind the calls is not given here. Bounds are passed on as bounds.

As usually defined, the EC50 is the concentration that produces a half-maximal response. What is called CC50 is the concentration at which the toxic effect on the cells reaches its halfway point. As usually defined, the Tmax is the time at which the peak concentration occurs. By CL/F is commonly meant the apparent clearance, not corrected for the fraction that reaches the circulation. Broadly, the bioavailability is dose-corrected exposure relative to a reference, in per cent. Take `CC(C)CCN1C(=O)[C@]2(CC(=O)Nc3c2nnn3[C@@H](C)c2ccc(Cl)cc2)c2cc(Cl)ccc21`: the concentration for a half-maximal effect (EC50) was 123 nM in the series with dengue virus type 2 [1]; over 5000 nM in the series on dengue virus type 4; 35 nM in the series on dengue virus type 3; 160 nM in the series on dengue virus type 2 [3]; 780 nM in the series on dengue virus type 1; 1960 nM with dengue virus type 2 [5]. The EC50 was 100 to 108 nM with dengue virus type 2 [7] and 130 nM in the series with dengue virus type 2 [12]. The 50% cytotoxic concentration (CC50) at 48 h in series [2] is over 10000 nM. In the series on dengue virus type 2 [4], the log reduction is recorded as 2.4. The “Ratio EC50” value in the series with dengue virus type 2 [6] is given as 16. The outcome with dengue virus type 2 [8] was Active. Besides, in series [9], the Tmax is 1 h. This compound had a CL/F in series [10] of 59.5 mL/min/kg. Moreover, in series [11], the bioavailability was 30%.
On to `C[C@@H](c1ccc(Cl)cc1)n1nnc2c1NC(=O)C[C@]21C(=O)N(CCN(C)C)c2ccc(Cl)cc21`, for which the “Ratio EC50” value in the series on dengue virus type 2 [13] was 0.93; in the series with dengue virus type 2 [14] it was 0.8; with dengue virus type 2 [21], over 100; in the series on dengue virus type 2 [22], over 100; with dengue virus type 2 [23] it was over 100; in the series on dengue virus type 2 [24], over 100. Moreover, the EC50 was 60 nM in the series on dengue virus type 2 [1]; over 6000 nM in the series with dengue virus type 2 [15]; over 6000 nM with dengue virus type 2 [16]; over 6000 nM in the series with dengue virus type 2 [17]; over 6000 nM with dengue virus type 2 [18]; 56 nM in the series on dengue virus type 2 [19]. The EC50 was 48 nM with dengue virus type 2 [20]; over 5000 nM with dengue virus type 4; 2 nM in the series on dengue virus type 3; 25 nM with dengue virus type 2 [3]; over 5000 nM in the series with dengue virus type 1. Besides, the CC50 at 48 h in [2] was over 10000 nM.
